Measurements collected from several papers.
Lines come from different studies, so protocols differ.
ALK L1196M: ALK tyrosine kinase receptor (ALK, Homo sapiens, UniProt Q9UM73, L1196M)
ALK: ALK tyrosine kinase receptor (ALK, Homo sapiens, UniProt Q9UM73)
ALK C1156Y: ALK tyrosine kinase receptor (ALK, Homo sapiens, UniProt Q9UM73, C1156Y)

Structure (SMILES)	target	effect on	action	technique	concentration	endpoint	value
COc1ccc2cc(OCC3(C(=O)O)CN(C(=O)c4ccc(F)cc4)C3)ccc2c1	ALK L1196M	cell-free assay	–	competition with immobilised ligand	1 µM	remaining binding	100%
COc1cc2ncnc(Nc3ccc(Oc4ccccc4)c(C)c3C)c2cc1OC	ALK	enzyme activity	inhibitor	–	1 µM	inhibition	-3%
CC(C)c1ccc(NC(=O)c2cccs2)c(-c2nc3ccccc3[nH]c2=O)c1	ALK	enzyme activity	inhibitor	–	1 µM	activity vs control	92%
CN(CCCC(F)(F)F)c1nccc(-c2cnn3ncccc23)n1	ALK L1196M	binding	–	–	1 µM	remaining binding	100%
Cc1cnc(NC2CCOCC2)nc1-n1cnc(C(=O)NC(CN)c2cc(F)cc(Cl)c2)c1 (stereo not drawn)	ALK	enzyme activity	inhibitor	radiometric	1 µM	remaining activity	122%
CNCc1ccc(-c2cc(-c3nc(-c4ccc(S(=O)(=O)C(C)C)cc4)cnc3N)on2)cc1	ALK	enzyme activity	inhibitor	–	0.4 µM	inhibition	2%
Nc1ncnc2occ(-c3ccc(NC(=O)Nc4cc(C(F)(F)F)ccc4F)cc3)c12	ALK	cell-free assay	–	–	20 µM	remaining signal	0.3%
CCCS(=O)(=O)Nc1ccc(F)c(C(=O)c2c[nH]c3ncc(-c4ccc(Cl)cc4)cc23)c1F	ALK	enzyme activity	inhibitor	–	1 µM	inhibition	< 10%
COc1cc(-c2cn(C3CCc4c(F)cccc4N(CC(F)(F)F)C3=O)nn2)ccc1-n1cnc(C)c1 (stereo not drawn)	ALK L1196M	cell-free assay	–	competition with immobilised ligand	1 µM	remaining binding	100%
CNC(=O)c1cc(Oc2ccc(NC(=O)Nc3ccc(Cl)c(C(F)(F)F)c3)cc2)ccn1	ALK	enzyme activity	inhibitor	–	0.3 µM	inhibition	-16%
N[C@H]1CCN(c2nccc(-c3cnn4ncccc34)n2)C1	ALK L1196M	binding	–	–	1 µM	remaining binding	74%
CCCCN(CCCC)C(=O)CN1C[C@@H](c2cc(OC)c3c(c2)OCO3)[C@H](C(=O)O)[C@H]1CC(C)(C)CCC	ALK C1156Y	cell-free assay	–	competition with immobilised ligand	1 µM	remaining binding	95.4%
COc1ccnn2ncc(-c3ccnc(N(C)C)n3)c12	ALK C1156Y	binding	–	–	1 µM	remaining binding	100%
CNC(=O)c1cc2c(Oc3ccc(NC(=O)C4(C(=O)Nc5ccc(F)cc5)CC4)cc3)ccnc2cc1OC	ALK	enzyme activity	inhibitor	radiometric	1 µM	inhibition	81%
CCCOc1ccc([C@@H]2[C@@H](C(=O)O)[C@H](c3ccc4c(c3)OCO4)CN2CC(=O)Nc2c(CC)cccc2CC)cc1	ALK L1196M	cell-free assay	–	competition with immobilised ligand	1 µM	remaining binding	78%
CCN(CC)CCNC(=O)c1c(C)[nH]c(/C=C2\C(=O)Nc3ccc(F)cc32)c1C	ALK	enzyme activity	inhibitor	–	1 µM	remaining activity	27%
C[C@H]1CCN(c2nccc(-c3cnn4ncccc34)n2)C1	ALK L1196M	binding	–	–	1 µM	remaining binding	100%
O=C1Nc2ccc(Cl)cc2C1=Cc1cc(Cl)c(O)c(Cl)c1	ALK	cell-free assay	–	–	0.5 µM	remaining signal	65.8%
Cc1nc(N2CC[C@@H](O)C2)ncc1-c1cc(C(F)(F)F)cc2[nH]ncc12	ALK	cell-free assay	–	competition with immobilised ligand	1 µM	remaining binding	81%
CCN(CC)c1ccc(C2=NNC(=O)CC2C)cc1[N+](=O)[O-] (stereo not drawn)	ALK	enzyme activity	inhibitor	–	10 µM	remaining activity	110%

Structure (SMILES)	target	effect on	action	technique	concentration	endpoint	value
CN(c1nccc(-c2cnn3ncccc23)n1)C1CC1	ALK C1156Y	binding	–	–	1 µM	remaining binding	100%
COc1ccc2c(c1)O[C@@H](c1ccc(OC)c(OC)c1)C[C@H]2NC(=O)C1(c2ccc3c(c2)OC(F)(F)O3)CC1	ALK	cell-free assay	–	competition with immobilised ligand	1 µM	remaining binding	100%
CC/C(=N\NC(=O)NCc1cccc(O)c1)c1ccc(O)c(C)c1O	ALK tyrosine kinase receptor (ALK, Homo sapiens, UniProt Q9UM73, F1174L)	enzyme activity	inhibitor	–	0.1 µM	inhibition	-0.9%
Cc1[nH]c(/C=C2\C(=O)Nc3ccc(F)cc32)c(C)c1C(=O)N[C@H]1CCN(C(=O)N(C)C)C1	ALK	enzyme activity	inhibitor	–	1 µM	remaining activity	73%
O=C(Nc1cnn(-c2csc(C(=O)NC3COC3)c2)c1)Nc1c(F)cccc1Cl	ALK	enzyme activity	inhibitor	–	5 µM	remaining activity	89.2%
Cc1ccc(C(=O)Nc2ccc(CN3CCN(C)CC3)c(C(F)(F)F)c2)cc1C#Cc1cnc2cccnn12	ALK	cell-free assay	–	–	23.5 nM	remaining signal	81%
CN(C)c1ncc(F)c(-c2cnn3ncccc23)n1	ALK	binding	–	–	1 µM	remaining binding	90%
O=C(NCc1ncc(C(F)(F)F)cc1Cl)c1ccc2c(c1)C1(CCS(=O)(=O)CC1)[C@@H](C1CC1)N2S(=O)(=O)c1ccc(F)cc1	ALK C1156Y	cell-free assay	–	competition with immobilised ligand	1 µM	remaining binding	100%
COc1cc2c(N3CCN(C(=O)Nc4ccc(OC(C)C)cc4)CC3)ncnc2cc1OCCCN1CCCCC1	ALK	cell-free assay	–	–	0.5 µM	remaining signal	103%
Cc1sc(C(=O)NC2COC2)cc1-n1cc(NC(=O)Nc2c(F)cccc2Cl)cn1	ALK	enzyme activity	inhibitor	–	10 µM	remaining activity	100%
CS(=O)(=O)Nc1cccc(-c2csc(NC(=O)CSc3nc4nccnc4c(=O)n3CCc3ccccc3)n2)c1	ALK	enzyme activity	inhibitor	–	10 µM	inhibition	9%
CNCc1ccccc1-c1csc([C@H](C)Nc2nc(C)nc3cc(OC)c(OC)cc23)c1	ALK C1156Y	cell-free assay	–	competition with immobilised ligand	1 µM	remaining binding	100%
COc1cc2nccc(Oc3ccc(NC(=O)c4c5n(n(-c6ccc(F)cc6)c4=O)CCCC5)cc3)c2cc1OC	ALK	enzyme activity	inhibitor	–	0.1 µM	inhibition	-23%
Cc1cnn2ncc(-c3ccnc(N(C)C)n3)c2c1	ALK	binding	–	–	1 µM	remaining binding	92%
Cc1cc(NC(=O)c2cccc3cc(-c4cccc5[nH]nc(N)c45)ccc23)ccc1F	ALK	enzyme activity	inhibitor	–	0.1 µM	activity vs control	140%
Cc1ccc(C(=O)NCc2ccsc2)cc1C#Cc1cn(C(C)C)c2ncnc(N)c12	ALK	enzyme activity	inhibitor	–	1 µM	activity vs control	103%
Cc1ccc(Nc2nccc(N(C)c3ccc4c(C)n(C)nc4c3)n2)cc1S(N)(=O)=O	ALK	enzyme activity	inhibitor	–	0.3 µM	inhibition	1%
c1cnn2ncc(-c3ccnc(N4CCC45COC5)n3)c2c1	ALK L1196M	binding	–	–	1 µM	remaining binding	40%
N#CCCc1ccc2c(c1)-c1[nH]c3ccc([N+](=O)[O-])cc3c1CC(=O)N2	ALK	cell-free assay	–	–	0.5 µM	remaining signal	78.8%
